From PubChem BioAssay come the findings set out here.

Activity calls are given as the source filed them.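 How the source made its calls, unless noted: active means inhibition above 20% together with a positive visual image hit; inconclusive means visual image hit but inhibition not above 20%; inactive means no visual image hit.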

Test [1] can be described thus: inhibitors of TNFa-induced NFkB p65 translocation, primary screen, imaging, HUVEC, MLSMR starter and 10KST1 sets (AID 438).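 Further: compound added about 3h40 before a 20 min TNFalpha stimulation.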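 On inhibition: signal is the nuclear over cytoplasmic p65 intensity ratio per well.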 The conditions noted are these: HUVEC TNFa-induced p65 nuclear translocation; cell count: measured here: nuclei count (cytotoxicity indicator), at 2.08 µM; inhibition: at 2 µM, stronger effect = higher value, 0% TNFa-plus-vehicle, 100% no-TNFa wells.
Test [2] in a line: reduction of polyQ htt aggregates in cells – imaging, exon1htt(103Q)mCFP cells, high-content imaging, primary screen (AID 483;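 active means visual image review flags a hit and inhibition of aggregation exceeds 20%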;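 further: compound exposure lasted 3 days before fixation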;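 on nuclei count: percent of the per-plate median nuclei count of sample wells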). The conditions noted are these: exon1htt(103Q)mCFP cell line, aggregate imaging, at 2 µM; inhibition of aggregation: stronger effect = higher value; nuclei count: measured here: cell count, toxicity.
The nature of test [3]: endothelial E-selectin expression blockers – imaging, HUVEC, immunofluorescence, MLSMR starter and 10KST1 sets, primary screen (AID 487;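 active means visually confirmed hit in the image check and inhibition above 20%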;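 on inhibition: signal is fraction of cell area covered by stained E-selectin grains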;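 on nuclei count: 100% = median nuclei count of all wells on the same plate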). As to conditions: HUVEC TNFalpha-induced E-selectin immunofluorescence imaging, at 2 µM; inhibition: stronger effect = higher value; nuclei count: measured here: cell number, toxicity.
The target of test [4] is Voltage-gated potassium channel subunit beta-2 (Rattus norvegicus) (UniProt P62483). As to the kind of experiment: inhibitors of rat Kvbeta2 reductase activity – biochemical, NADPH fluorescence, primary screen (AID 622;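 active means fluorescence slope higher than the sample average by over 3 SD, cut at about -0.22 in these data, passing the limit was not always enough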;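 further: slope of raw intensity against log time taken from 70 to 1610 s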). As to conditions: recombinant KvBeta, 4-cyanobenzaldehyde reduction, at 10 µM, stronger effect = higher value.
Chain of Voltage-gated potassium channel subunit beta-2 (Rattus norvegicus) (P62483 whole entry, looked up): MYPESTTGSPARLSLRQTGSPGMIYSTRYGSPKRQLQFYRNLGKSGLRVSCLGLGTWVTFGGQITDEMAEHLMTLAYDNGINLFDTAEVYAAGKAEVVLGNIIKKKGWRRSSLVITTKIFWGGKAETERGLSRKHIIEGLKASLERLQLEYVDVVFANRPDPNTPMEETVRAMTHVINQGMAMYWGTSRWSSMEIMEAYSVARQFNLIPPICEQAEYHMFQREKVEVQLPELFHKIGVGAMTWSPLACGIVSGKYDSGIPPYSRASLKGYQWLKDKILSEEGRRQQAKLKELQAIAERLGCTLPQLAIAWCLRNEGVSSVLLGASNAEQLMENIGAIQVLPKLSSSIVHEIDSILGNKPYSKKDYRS
The target is the same in test [5]. As to the kind of experiment: enhancers of rat Kvbeta2 NADPH turnover – biochemical, NADPH fluorescence, primary screen (AID 623;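 active means NADPH fluorescence slope more negative than the mean of all samples by about 3 SD, 99.7% confidence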;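 further: fluorescence intensity change per second fitted from 20 to 320 s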). As to conditions: Recombinant KvBeta, NADPH fluorescence decrease slope, 10 min; at 10 µM; stronger effect = lower value.
For test [6], the target named is Muscarinic acetylcholine receptor M4 (Homo sapiens) (UniProt P08173). Kind of test: M4-linked GIRK flux change, two-sided – cell-based, HEK293 M4/GIRK, thallium flux, BTC-AM, M4 allosteric agonist project, primary screen (AID 625;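 active means fluorescence slope after compound addition differing from the mean of all tested samples at 99.7% confidence, mostly higher but some lower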;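 further: thallium influx through GIRK channels coupled to M4 in HEK293 cells with BTC-AM dye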). As to conditions: at 10 µM, actives lie on both sides. Summed up:
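Material: HEK293 cells with M4 receptor and GIRK channels; Times: cells overnight at 37 °C, BTC-AM loading 1 h, reads 2 min total; Technique: kinetic BTC-AM fluorescence sampled at 1 Hz, 10 s pre-addition baseline; Read-out basis: slope over 15–24 s of trace normalized to starting intensity; Controls: carbachol positive, DMSO negative.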

The nature of test [7]: blockers of RIG-like receptor reporter activation – cell-based, Sendai virus stimulus, luciferase, 10K MLSCN set, TLR/RLR signaling modifier project, primary screen (AID 602276;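 active means inhibition at or above 50% at 10 µM; inactive means inhibition below 50%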;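 further: firefly luciferase from ISG56 promoter only with Renilla not read in this screen; 0% = Sendai virus plus DMSO and 100% = medium plus DMSO without virus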). As to conditions: HEK293 RL24 IRF3 luciferase reporter, at 10 µM, stronger effect = higher value. (In general: Reporter assays use an easily measured gene product as a stand-in for the process of interest.)
Test [8] is described as follows: TLR3 IRF3 reporter activation blockers – cell-based, poly I:C stimulus, luciferase, 10K MLSCN set, primary screen (AID 602277;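 active means inhibition of the reporter signal at or above 50%; inactive means inhibition below 50%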). The conditions noted are these: HEK293-TLR3 RL24 IRF3 luciferase reporter, at 10 µM, stronger effect = higher value.

Chain of Muscarinic acetylcholine receptor M4 (Homo sapiens) (P08173 whole entry, looked up): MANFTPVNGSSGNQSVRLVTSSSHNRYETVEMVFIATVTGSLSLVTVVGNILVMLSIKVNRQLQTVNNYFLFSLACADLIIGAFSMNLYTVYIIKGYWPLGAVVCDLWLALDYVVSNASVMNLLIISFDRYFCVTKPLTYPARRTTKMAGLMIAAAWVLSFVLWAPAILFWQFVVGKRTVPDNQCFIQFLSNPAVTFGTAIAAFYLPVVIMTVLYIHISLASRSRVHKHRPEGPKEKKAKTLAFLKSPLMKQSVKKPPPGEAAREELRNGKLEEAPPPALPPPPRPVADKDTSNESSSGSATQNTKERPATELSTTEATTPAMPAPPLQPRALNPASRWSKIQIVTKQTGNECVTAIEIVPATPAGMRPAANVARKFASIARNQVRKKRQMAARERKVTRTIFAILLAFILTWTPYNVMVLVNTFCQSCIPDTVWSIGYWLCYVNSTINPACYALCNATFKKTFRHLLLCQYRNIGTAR

As a reminder, the inhibition is the change of the read-out against control, counted positive when it falls. Take `O=C(O)CCNc1ccc2c(c1)OCCO2`: the cell count in test [1] was 510. The inhibition was -26.5% (inactive) in test [1], -25.3% (inactive) in test [3], 4.8% (inactive) in test [7] and 5.31% (inactive) in test [8]. For the same molecule, the inhibition of aggregation in test [2] was 10% (inactive). The nuclei count was found to be 118% in test [2] and 116% in test [3]. Also, the fluorescence slope in test [4] is -0.348 (inactive); in test [6] it was 0.00514 (inactive). Also, in test [5], the NADPH fluorescence slope is -3.8e-05 (inactive).

For the molecule `COc1ccc(C(=O)CSc2nnc(CNc3ccc(C)cc3C)o2)cc1`, the cell count in test [1] was 606. For the same molecule, the inhibition is -4.1% (inactive) in test [1], -136% (inactive) in test [3], 14.6% (inactive) in test [7] and 11.8% (inactive) in test [8]. In test [2], the inhibition of aggregation is 3% (inactive). For the same molecule, the nuclei count in test [2] is 101%; in test [3], 199%. The fluorescence slope in test [4] was -0.469 (inactive); in test [6] it was 0.00401 (inactive). The NADPH fluorescence slope in test [5] is -8.4e-05 (inactive).

For `O=C(CS(=O)(=O)Cc1ccccc1)N1CCc2ccccc2C1`, the cell count in test [1] worked out at 753. The inhibition in test [1] is -0.7% (inactive); in test [3] it was -110% (inactive); in test [7] it was -17.6% (inactive); in test [8] it was -31.5% (inactive). For the same molecule, in test [2], the inhibition of aggregation was 13.8% (inactive). Besides, the nuclei count in test [2] came out at 97.8%; in test [3] it was 124%. Further, the figures for the fluorescence slope in test [4] and in test [6] were -0.529 (inactive) and 0.00542 (inactive), respectively. The NADPH fluorescence slope in test [5] was -4.4e-05 (inactive).

In the case of `CCOC(=O)N1CCN(c2cc3nccnc3cc2F)CC1`, the cell count in test [1] was determined as 412. Besides, the inhibition was 3.1% (inactive) in test [1], -54.5% (inactive) in test [3], 10.4% (inactive) in test [7] and -18.8% (inactive) in test [8]. In addition, the inhibition of aggregation in test [2] was -5.3% (inactive). Also, the nuclei count in test [2] is 113%; in test [3] it was 111%. Besides, the fluorescence slope was -0.173 (inactive) in test [4] and 0.00552 (inactive) in test [6]. In addition, the NADPH fluorescence slope in test [5] was -4.3e-05 (inactive).

As to `O=C(NCCC1=CCCCC1)C1CCN(S(=O)(=O)c2cccc3nsnc23)CC1`, in test [1], the cell count was found to be 609. In addition, the inhibition in test [1] was 7.7% (inactive); in test [3] it was -41.8% (inactive); in test [7], 13.1% (inactive); in test [8], 26.5% (inactive). Further, the inhibition of aggregation in test [2] was 4.8% (inactive). Further, the results for the nuclei count in test [2] and in test [3] were 94.6% and 126%, respectively. The values for the fluorescence slope in test [4] and in test [6] were -0.443 (inactive) and 0.0046 (inactive), respectively. Also, the NADPH fluorescence slope in test [5] was -6e-05 (inactive).

Take `CCOC(=O)c1ccccc1NC(=O)COC(=O)C1=COCCO1`: the cell count in test [1] was 595. Moreover, the inhibition is -3.1% (inactive) in test [1], -92% (inactive) in test [3], 15.1% (inactive) in test [7] and 2.55% (inactive) in test [8]. The inhibition of aggregation in test [2] is 14% (inactive). Further, the nuclei count is 61.5% in test [2] and 95.5% in test [3]. For the same molecule, the values for the fluorescence slope in test [4] and in test [6] were -0.286 (inactive) and 0.00593 (inactive), respectively. Moreover, the NADPH fluorescence slope in test [5] is -3.3e-05 (inactive).

Regarding `Cc1ccc(/C(O)=C2\C(=O)C(=O)N(CCCN(C)C)C2c2ccccn2)cc1` (centres undefined), the cell count in test [1] was found to be 536. The inhibition in test [1] is 0.9% (inactive); in test [3], -53.4% (inactive); in test [7], 16.3% (inactive); in test [8], 8.71% (inactive). Besides, in test [2], the inhibition of aggregation was -3.7% (inactive). Also, the nuclei count in test [2] worked out at 98.9%; in test [3] it was 132%. Moreover, the fluorescence slope in test [4] is -0.514 (inactive); in test [6] it was 0.00375 (inactive). Further, the NADPH fluorescence slope in test [5] was -0.000162 (inactive).

In the case of `CC(=O)c1cc2c(=O)c3cc(C)ccc3oc2nc1C`, in test [1], the cell count was 410. The inhibition in test [1] is 5.3% (inactive); in test [3], -96.2% (inactive); in test [7], -28.2% (inactive); in test [8] it was -91.3% (inactive). Further, in test [2], the inhibition of aggregation is 7.1% (inactive). In addition, the results for the nuclei count in test [2] and in test [3] were 93.5% and 187%, respectively. Moreover, the fluorescence slope was -0.346 (inactive) in test [4] and 0.00597 (inactive) in test [6]. Further, the NADPH fluorescence slope in test [5] was 5.2e-06 (inactive).

As for `CCC(=O)Oc1ccc2c(C)cc(=O)oc2c1C`, the cell count in test [1] was found to be 328. Also, the inhibition in test [1] was 3.4% (inactive); in test [3], -42.2% (inactive); in test [7], 10.7% (inactive); in test [8], -2.94% (inactive). Also, the inhibition of aggregation in test [2] was -23.4% (inactive). The nuclei count in test [2] came to 98.2%; in test [3], 108%. Also, the fluorescence slope in test [4] is -0.554 (inactive); in test [6] it was 0.00649 (inactive). Also, in test [5], the NADPH fluorescence slope was -4.5e-05 (inactive).

On to `COCC(=O)NC(c1ccccc1)c1ccccc1`, for which the cell count in test [1] worked out at 336. For the same molecule, the inhibition in test [1] was 9.4% (inactive); in test [3], -13.4% (inactive); in test [7] it was 14.6% (inactive); in test [8], 19.5% (inactive). Moreover, the inhibition of aggregation in test [2] was 4.5% (inactive). Further, the nuclei count in test [2] stood at 100%; in test [3], 122%. For the same molecule, the values for the fluorescence slope in test [4] and in test [6] were -0.561 (inactive) and 0.00683 (inactive), respectively. Besides, the NADPH fluorescence slope in test [5] was -7e-05 (inactive).

On to `Cc1cc(NCCN(C)C)n2nc(-c3cccs3)cc2n1`, for which the cell count in test [1] stood at 597. Further, the inhibition in test [1] is 7.8% (inactive); in test [3] it was -69% (inactive); in test [7] it was -3.67% (inactive); in test [8], 1.86% (inactive). For the same molecule, the inhibition of aggregation in test [2] was 6.4% (inactive). Moreover, the results for the nuclei count in test [2] and in test [3] were 102% and 114%, respectively. Moreover, the fluorescence slope in test [4] is -0.335 (inactive); in test [6], 0.00655 (inactive). Moreover, the NADPH fluorescence slope in test [5] is -6.9e-05 (inactive).

As to `O=C(N1CCN(Cc2ccccc2)CC1)C12CC3CC(CC(C3)C1)C2`, the cell count in test [1] amounted to 530. The inhibition is -4.3% (inactive) in test [1], -15.4% (inactive) in test [3], 17% (inactive) in test [7] and 8.52% (inactive) in test [8]. For the same molecule, the inhibition of aggregation in test [2] was 2% (inactive). Besides, the nuclei count in test [2] stood at 88.3%; in test [3], 92.7%. Besides, the fluorescence slope in test [4] was -0.327 (inactive); in test [6], 0.00533 (inactive). Also, the NADPH fluorescence slope in test [5] was -4.6e-05 (inactive).

In the case of `c1cncc(-c2nnc(SCCSc3nnc(-c4cccnc4)o3)o2)c1`, in test [1], the cell count came to 301. For the same molecule, the inhibition in test [1] is -10% (inactive); in test [3], 11.1% (inactive); in test [7], 14.3% (inactive); in test [8], 20.3% (inactive). The inhibition of aggregation in test [2] is 20.4% (inactive). The nuclei count in test [2] stood at 75.6%; in test [3] it was 122%. Moreover, the fluorescence slope in test [4] was -0.345 (inactive); in test [6] it was 0.00585 (inactive). Besides, in test [5], the NADPH fluorescence slope is -7.7e-06 (inactive).

Regarding `Cc1cc2nc3c(nc2cc1C)C1(C(=O)O)CCC3(C)C1(C)C` (centres undefined), the cell count in test [1] worked out at 376. Moreover, the inhibition is -12.3% (inactive) in test [1], -109% (inactive) in test [3], 13.5% (inactive) in test [7] and 15.6% (inactive) in test [8]. Also, the inhibition of aggregation in test [2] is -4.4% (inactive). Moreover, the nuclei count in test [2] is 95%; in test [3], 101%. For the same molecule, the results for the fluorescence slope in test [4] and in test [6] were -0.547 (inactive) and 0.00318 (inactive), respectively. Also, the NADPH fluorescence slope in test [5] was -0.000111 (inactive).
